Screening results from PubChem.
Rows were chosen to be rich in hits. Some 2.9% of all compounds tested hit in one or more screens of this group.
Apaf1 inhib: blocks human Apaf-1 apoptosome activity; inhibition, % at 20 µM; reconstituted apoptosome caspase-3 activity, DEVD-Rh110 fluorescence; hit rate 0.71% among 330,000; AID 489030; active = inhibition of at least 40% at 20 µM;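 also: plate controls were DMSO wells for no effect and DEVD-CHO caspase inhibitor wells for full effect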
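System: reconstituted apoptosome with Apaf-1, cytochrome c, caspase-9, procaspase-3, dATP; Signal: Rh110 fluorescence intensity; Schedule: 30 min compound preincubation, 50 min activation, room temperature; Reagent: cytochrome c trigger plus (Z-DEVD)2-Rh110 caspase-3 substrate.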
SENP1 FRET inh: blocks the human SENP1 SUMO protease catalytic domain; Q9P0U3; recombinant SENP1 catalytic domain, CyPet-SUMO1-YPet FRET cleavage; inhibition, % at 10 µM; hit rate 0.21% among 360,000;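 active = inhibition at least 30% at 10 µM, raw YFP signal under a set limit, fluorescence ratio 0.5 to 1.5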;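 also: 0% = enzyme with DMSO and 100% = no enzyme wells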
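Compound: 10 µM single point, 0.5% DMSO; Test system: hSENP1 catalytic domain, recombinant; Timing: 50 min reaction at room temperature; Technique: FRET, CFP and YFP emission; Control set: no-enzyme wells low, DMSO-plus-enzyme wells high control.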
SENP6 block: SENP6 protease inhibition; Q9GZR1; Recombinant SENP6 catalytic domain, aminoluciferin luminescence; inhibition, % at 10 µM; hit rate 1.8% among 330,000; AID 2599;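 active = inhibition above about 50% at the single tested dose, limit read from the data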;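 also: plate controls were DMSO wells with enzyme for no effect and DMSO wells lacking enzyme for full effect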
SENP8 block-1: inhibitors of human SENP8 protease. AID 602440. Q96LD8. recombinant SENP8, Nedd8 substrate fluorescence. hit rate 0.64% among 360,000. inhibition, % at 20 µM; in the data active = inhibition mostly above about 40%, no sharp cut-off; inactive = mostly below about 27%
Target sequence (Q96LD8 whole entry, looked up): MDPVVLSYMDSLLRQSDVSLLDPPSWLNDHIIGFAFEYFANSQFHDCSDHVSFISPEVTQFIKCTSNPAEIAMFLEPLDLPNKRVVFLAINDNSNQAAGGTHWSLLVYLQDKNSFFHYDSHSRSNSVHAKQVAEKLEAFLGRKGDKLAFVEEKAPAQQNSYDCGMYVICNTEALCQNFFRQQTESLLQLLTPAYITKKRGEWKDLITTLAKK
SENP8 block-2: inhibitors of human SENP8 protease; purified SENP8, Z-RLRGG-aminoluciferin cleavage, luminescence; inhibition, % at 10 µM; hit rate 1.2% among 330,000; AID 2540; in the data active = inhibition above about 50%
SENP7 inh: inhibitors of human SENP7 protease; recombinant SENP7, Z-RLRGG-aminoluciferin luminescence, 40 min; hit rate 1.5% among 330,000; Q9BQF6; inhibition, % at 5 µM;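 active = inhibition above about 50% at the single test dose, limit read from the data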;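 also: plate controls were DMSO with enzyme for no effect and no enzyme buffer wells for full effect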
Target sequence (Q9BQF6 706-1050 limits assumed): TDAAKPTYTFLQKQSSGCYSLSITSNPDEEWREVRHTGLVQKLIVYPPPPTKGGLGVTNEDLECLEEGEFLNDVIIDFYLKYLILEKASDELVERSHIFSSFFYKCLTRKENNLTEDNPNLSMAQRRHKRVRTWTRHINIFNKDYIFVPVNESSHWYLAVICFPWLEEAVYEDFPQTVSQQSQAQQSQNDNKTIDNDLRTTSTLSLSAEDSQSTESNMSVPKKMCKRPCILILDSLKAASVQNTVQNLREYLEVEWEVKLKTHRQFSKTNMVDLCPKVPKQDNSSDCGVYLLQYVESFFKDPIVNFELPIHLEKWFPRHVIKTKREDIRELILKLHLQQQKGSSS
SENP8 inh conf: confirmation of human SENP8 protease inhibitors; shares compounds with SENP8 block-1; inhibition, % at 25 µM; hit rate 15% among 1,400; purified SENP8, Nedd8-AMC/pro-Nedd8 cleavage fluorescence, 30 min; in the data active = inhibition mostly above about 39%, no sharp cut-off; inactive = mostly below about 34%
Numbers without * were called inactive; i = inactive; · = no result given.

SMILES	Apaf1 inhib	SENP1 FRET inh	SENP6 block	SENP8 block-1	SENP8 block-2	SENP7 inh	SENP8 inh conf
CC(=O)C1=NN(c2ccccc2)C(c2ccc3c(c2)OCO3)N1c1ccc(N2CCOCC2)cc1 (stereo unspecified)	9.1	-15.7	-7.8	43.6*	-7.9	-0.3	17.6
COc1ccccc1CNC(=O)[C@H](C)NC(=O)C1CCN(C(=O)[C@@H](N)C(C)C)CC1	-9.1	1.7	-12.6	48.5*	-6.0	-1.7	10.3
O=Cc1coc2c(ccc3ccccc32)c1=O	28.9	·	-20.8	·	-6.0	-7.8	·
O=C(O)c1cc2c(ccc3ccccc32)o1	-25.2	-10.0	-37.7	-22.7	-4.9	-1.5	·
O=C(C1CCC(=O)N1Cc1ccccc1Cl)N1CCN(c2cccc(Cl)c2)CC1 (stereo unspecified)	12.9	0.3	-25.2	40.4*	-3.1	-6.9	5.3
CCc1ccc(NC(=O)CN2CCc3ccccc3C2)cc1	11.6	-3.0	8.8	69.8*	6.5	5.9	35.6
COc1ccc2c(c1OC)C(=O)OC2N1C(=O)CC[C@H]1C(=O)Nc1ccc2c(c1)OCO2 (stereo partly specified)	-12.3	4.7	-4.0	44.2*	2.4	-7.4	-2.9
CN(CCO)c1cc(Sc2nc3ccccc3s2)c2nonc2c1[N+](=O)[O-]	51.8*	10.5	29.8	55.0*	2.5	-2.7	31.8
COCCCNC(=O)c1ccc2sc([C@@H]3O[C@H](CO)[C@H](O)[C@H](O)[C@H]3O)nc2c1	·	-0.9	·	13.1	·	·	·
COc1ccc(CNC(=O)[C@@H](NC(=O)C2CCN(C(=O)[C@@H](N)Cc3ccccc3)CC2)C(C)C)cc1	-10.2	-2.0	2.0	53.7*	2.0	6.1	16.2
CCOc1c(OC(C)=O)ccc(/C=C/c2ccc3cccc(OC(C)=O)c3n2)c1[N+](=O)[O-]	10.1	-3.2	-6.5	13.4	1.0	6.0	·
COC(=O)c1ccccc1NC1OC(=O)c2ccccc21 (stereo unspecified)	-1.5	-0.8	-8.7	i	2.7	-0.2	·
CCN(CC)CC(=O)n1c2c(c3ccccc31)CCCC2	3.6	-0.8	-2.6	10.8	0.1	7.2	·
COc1cccc(CNC(=O)COC(=O)c2ccc(N3CCCC3=O)cc2)c1	·	2.5	·	6.5	·	·	·
Cc1ccc(Sc2ncccc2COC(=O)Nc2ccccc2)cc1	11.0	2.7	15.0	40.0*	-15.3	-1.0	9.3
CCOC(=O)C1CCCN(CC(=O)N(C)c2c(N)n(Cc3ccccc3)c(=O)[nH]c2=O)C1 (stereo unspecified)	-10.2	-1.6	-10.7	10.7	1.3	-1.5	·
COc1ccc(-c2noc(N(C)CC(=O)Nc3cccc(C(F)(F)F)c3)n2)cc1	12.3	-0.1	-20.9	42.8*	-7.6	-5.1	32.6
O=C(Cn1cc([N+](=O)[O-])cn1)Nc1ccc(Cn2cc(Br)cn2)cc1	9.8	1.5	-12.1	40.1*	-12.2	-6.2	4.7
O=[N+]([O-])c1ccc(Cl)cc1Sc1cccc2cccnc12	6.4	2.1	-21.5	41.9*	0.1	-5.6	-0.4
CN1CCN(CC(=O)n2c3c(c4ccccc42)CCCC3)CC1	12.4	-16.9	20.1	44.5*	14.7	4.3	37.7
O=C(O)c1c(NC(=O)c2cccc3ccccc23)sc2c1CCC2	7.8	1.9	35.4	10.0	17.7	0.4	·
O=C(N=Nc1c(O)[nH]c2ccc([N+](=O)[O-])cc12)c1ccccc1Cl	-5.5	3.5	-16.4	28.3	-1.9	8.6	·
CN1CCN(C2=C(Cl)C(=O)N(C3CCCCC3)C2=O)CC1	4.2	15.5	6.6	40.9*	5.2	5.4	4.5
NC(=O)c1ccc(N=Cc2ccc([N+](=O)[O-])s2)cc1	·	-0.8	·	60.5*	·	·	95.0*
CCOc1ccc(C(C)=O)cc1CN1c2ccc(S(N)(=O)=O)cc2CC1C (stereo unspecified)	7.3	-3.9	-9.6	2.0	5.6	1.9	·
SMILES	Apaf1 inhib	SENP1 FRET inh	SENP6 block	SENP8 block-1	SENP8 block-2	SENP7 inh	SENP8 inh conf
Cc1ccc(-c2nnc(-c3cccc4ccccc34)o2)cc1	·	2.1	·	-495.8	·	·	·
C[C@H](CO)N1C[C@H](C)[C@@H](CN(C)S(=O)(=O)c2ccccc2)Oc2ccc(NS(=O)(=O)c3cccs3)cc2C1=O	1.7	-2.4	8.4	18.6	3.8	-5.5	·
COc1ccc(NC(=O)C2CC(=O)OC23CCOC(C)(C)C3)cc1 (stereo unspecified)	-9.5	1.4	-11.4	41.7*	5.7	-0.4	9.5
CN(Cc1cn(-c2ccccc2)nc1-c1ccc(Cl)cc1)C(=O)CCC(=O)O	3.6	3.0	3.3	40.1*	9.6	-1.4	15.4
CC(C)C(=O)NS(=O)(=O)c1ccc(N)cc1	-14.2	2.3	1.2	46.9*	-2.3	1.2	10.9
CCc1nc2ccc(C(=O)N(C)CCN(C)C)cn2c1N(C)Cc1cc2ccccc2s1	·	-5.4	·	-3.9	·	·	·
CCNC(=O)O/N=C1\CCCCC1c1ccc([N+](=O)[O-])cc1[N+](=O)[O-] (stereo unspecified)	4.4	5.2	14.8	41.4*	2.2	2.8	48.4*
C=CC(C)(O)CCC=C(C)C (stereo unspecified)	-13.0	1.0	-1.6	40.6*	8.2	-5.8	16.8
COc1cc(C(=O)Nc2cc(C)ccn2)cc(OC)c1OC	-14.2	0.5	-4.5	12.8	-15.5	-0.8	·
CCCN1C=CC(=C/C=C(\C#N)C(=O)OCC)C=C1	5.3	·	-13.7	·	-13.4	-20.0	·
CC(=O)N1N=C(c2ccc(C)cc2)OC1c1ccc(Br)cc1 (stereo unspecified)	15.8	0.9	14.8	-3.7	7.2	10.7	·
O=[N+]([O-])c1ccc(N2CCN(c3nc(-c4ccc(Cl)cc4)cs3)CC2)cc1	-0.8	1.2	-11.8	42.8*	-6.9	5.9	-8.6
O=c1cc(-c2ccc(O)c(O)c2)oc2cc(O)c([C@@H]3O[C@H](CO)[C@@H](O)[C@H](O)[C@H]3O)c(O)c12	3.4	15.4	-19.4	30.1	-13.9	-12.2	·
Cc1noc(C)c1CSCC(=O)Nc1nc2ccccc2s1	3.9	-8.8	-2.4	-18.4	-5.8	4.8	·
O=C(Cc1ccc(NC(=O)C2CCCN(C(=O)C3CCC3)C2)cc1)Nc1cccc(C(=O)N2CCCC2)c1 (stereo unspecified)	·	2.5	·	-5.2	·	·	·
CCOC(=O)C1CCCN(C(=O)CCn2nnnc2CN2CCOCC2)C1 (stereo unspecified)	4.8	0.4	-12.2	13.9	-8.2	-10.5	·
CNc1ccc(/C=C2\COc3ccccc3C2=O)cc1[N+](=O)[O-]	12.1	5.6	-7.7	50.2*	-6.4	-18.3	14.3
CCc1ccc(NC(=O)NCCN2CCc3ccccc3C2)cc1	-6.7	-2.6	0.2	44.6*	-3.9	-1.8	15.9
